Source: ChEMBL document CHEMBL3612027, “Substrate-guided optimization of the syringolins yields potent proteasome inhibitors with activity against leukemia cell lines” (Bioorg Med Chem, 2015)

Columns and labels:
[1] = target: T1, Proteasome Macropain subunit MB1 (Homo sapiens, UniProt P28074); assay: Inhibition of human 20S proteasome beta5 subunit using Suc-LLVY-AMC as substrate by fluorescence assay
T1 sequence (P28074 whole entry): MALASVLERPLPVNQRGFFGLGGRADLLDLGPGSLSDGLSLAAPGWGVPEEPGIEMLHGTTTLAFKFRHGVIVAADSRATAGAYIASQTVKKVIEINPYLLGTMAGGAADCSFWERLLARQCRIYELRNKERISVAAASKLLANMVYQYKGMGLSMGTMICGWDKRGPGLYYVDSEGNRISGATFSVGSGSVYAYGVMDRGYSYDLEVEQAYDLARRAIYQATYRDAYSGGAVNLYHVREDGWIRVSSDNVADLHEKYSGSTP

[2] = system: K562; assay: Cytotoxicity against human K562 cells after 48 hrs; type: functional; settings: K562, 48 h
[3] = Cytotoxicity against human RPMI-8226 cells after 48 hrs; type: functional; settings: RPMI-8226, 48 h
[4] = system: K562; assay: Cytotoxicity against human K562 cells assessed as cell growth at 10 uM after 48 hrs relative to control; type: functional; settings: K562, 48 h, read-out: Activity
In short: (§1)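 Run at the National Cancer Institute as a single-dose screen across its 60-cell-line cancer panel. Compound was tested at 10 micromolar, and growth was expressed as a percentage of negative-control cultures.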

[5] = system: MOLT-4; assay: Cytotoxicity against human MOLT4 cells assessed as cell growth at 10 uM after 48 hrs relative to control; type: functional; settings: MOLT-4, 48 h, read-out: Activity; in short: as §1
[6] = system: SR; assay: Cytotoxicity against human SR cells assessed as cell growth at 10 uM after 48 hrs relative to control; type: functional; settings: read-out: Activity
In short: (§2)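 Submitted to the National Cancer Institute for a single-dose screen at 10 micromolar against 60 cancer cell lines. Growth is expressed relative to negative-control cultures.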

[7] = system: NCI-H23; assay: Cytotoxicity against human NCI-H23 cells assessed as cell growth at 10 uM after 48 hrs relative to control; type: functional; settings: NCI-H23, 48 h, read-out: Activity; in short: as §1
[8] = system: NCI-H322M; assay: Cytotoxicity against human NCI-H322M cells assessed as cell growth at 10 uM after 48 hrs relative to control; type: functional; settings: read-out: Activity; in short: as §1
[9] = system: COLO 205; assay: Cytotoxicity against human COLO205 cells assessed as cell growth at 10 uM after 48 hrs relative to control; type: functional; settings: COLO 205, 48 h, read-out: Activity; in short: as §1
[10] = system: HCC 2998; assay: Cytotoxicity against human HCC2998 cells assessed as cell growth at 10 uM after 48 hrs relative to control; type: functional; settings: HCC 2998, 48 h, read-out: Activity; in short: as §1
[11] = system: HCT-116; assay: Cytotoxicity against human HCT116 cells assessed as cell growth at 10 uM after 48 hrs relative to control; type: functional; settings: HCT-116, 48 h, read-out: Activity; in short: as §1
[12] = system: HCT-15; assay: Cytotoxicity against human HCT15 cells assessed as cell growth at 10 uM after 48 hrs relative to control; type: functional; settings: HCT-15, 48 h, read-out: Activity; in short: as §1
[13] = system: KM12; assay: Cytotoxicity against human KM12 cells assessed as cell growth at 10 uM after 48 hrs relative to control; type: functional; settings: KM12, 48 h, read-out: Activity; in short: as §1
[14] = system: SF-295; assay: Cytotoxicity against human SF295 cells assessed as cell growth at 10 uM after 48 hrs relative to control; type: functional; settings: SF-295, 48 h, read-out: Activity; in short: as §1
[15] = system: SNB-19; assay: Cytotoxicity against human SNB19 cells assessed as cell growth at 10 uM after 48 hrs relative to control; type: functional; settings: SNB-19, 48 h, read-out: Activity; in short: as §2
[16] = system: SNB-75; assay: Cytotoxicity against human SNB75 cells assessed as cell growth at 10 uM after 48 hrs relative to control; type: functional; settings: SNB-75, 48 h, read-out: Activity; in short: as §2
[17] = system: U-251; assay: Cytotoxicity against human U251 cells assessed as cell growth at 10 uM after 48 hrs relative to control; type: functional; settings: U-251, 48 h, read-out: Activity; in short: as §2
[18] = system: Malme-3M; assay: Cytotoxicity against human MALME-3M cells assessed as cell growth at 10 uM after 48 hrs relative to control; type: functional; settings: read-out: Activity; in short: as §1
[19] = system: SK-MEL-2; assay: Cytotoxicity against human SK-MEL-2 cells assessed as cell growth at 10 uM after 48 hrs relative to control; type: functional; settings: SK-MEL-2, 48 h, read-out: Activity; in short: as §1
[20] = system: SK-MEL-5; assay: Cytotoxicity against human SK-MEL-5 cells assessed as cell growth at 10 uM after 48 hrs relative to control; type: functional; settings: SK-MEL-5, 48 h, read-out: Activity; in short: as §1
[21] = system: UACC-257; assay: Cytotoxicity against human UACC257 cells assessed as cell growth at 10 uM after 48 hrs relative to control; type: functional; settings: UACC-257, 48 h, read-out: Activity; in short: as §2
[22] = system: IGROV-1; assay: Cytotoxicity against human IGROV1 cells assessed as cell growth at 10 uM after 48 hrs relative to control; type: functional; settings: IGROV-1, 48 h, read-out: Activity; in short: as §1
[23] = system: OVCAR-3; assay: Cytotoxicity against human OVCAR3 cells assessed as cell growth at 10 uM after 48 hrs relative to control; type: functional; settings: OVCAR-3, 48 h, read-out: Activity; in short: as §1
[24] = system: OVCAR-8; assay: Cytotoxicity against human OVCAR8 cells assessed as cell growth at 10 uM after 48 hrs relative to control; type: functional; settings: OVCAR-8, 48 h, read-out: Activity; in short: as §1
[25] = system: A498; assay: Cytotoxicity against human A498 cells assessed as cell growth at 10 uM after 48 hrs relative to control; type: functional; settings: A498, 48 h, read-out: Activity; in short: as §1
[26] = system: TK-10; assay: Cytotoxicity against human TK10 cells assessed as cell growth at 10 uM after 48 hrs relative to control; type: functional; settings: TK-10, 48 h, read-out: Activity; in short: as §2
[27] = system: MDA-MB-468; assay: Cytotoxicity against human MDA-MB-468 cells assessed as cell growth at 10 uM after 48 hrs relative to control; type: functional; settings: MDA-MB-468, 48 h, read-out: Activity; in short: as §1
[28] = target: T2, Proteasome Macropain subunit MB1 (Homo sapiens) (UniProt P28074)
T2 sequence (whole entry): T1 sequence (P28074 whole entry)

Row | SMILES | Ki [1] | growth at 10 µM [4] | growth at 10 µM [5] | growth at 10 µM [6] | growth at 10 µM [7] | growth at 10 µM [8] | growth at 10 µM [9] | growth at 10 µM [10] | growth at 10 µM [11] | growth at 10 µM [12] | growth at 10 µM [13] | growth at 10 µM [14] | growth at 10 µM [15] | growth at 10 µM [16] | growth at 10 µM [17] | growth at 10 µM [18] | growth at 10 µM [19] | growth at 10 µM [20] | growth at 10 µM [21] | growth at 10 µM [22] | other results
1 | COC(=O)[C@@H](NC(=O)N[C@H](C(=O)N[C@H]1CCCCNC(=O)/C=C/[C@H](C(C)C)NC1=O)C(C)C)C(C)C | 2120 nM | 40.5% | 10.2% | 7.05% | 34.2% | 77% | 51.7% | -0.39% | 21.2% | 98.2% | 1.78% | 58.9% | 34% | -34.6% | 8.29% | 29.9% | 1.6% | -4.25% | 33.4% | 33.4% | GI50 [2]: 6120 nM; GI50 [3]: 3970 nM; growth at 10 µM [23]: -39.6%; growth at 10 µM [24]: 86.4%; growth at 10 µM [25]: 43.2%; growth at 10 µM [26]: 85.8%; growth at 10 µM [27]: -0.21%
2 | COC(=O)[C@@H](NC(=O)N[C@@H](Cc1ccccc1)C(=O)N[C@H]1CCCCNC(=O)/C=C/[C@H](Cc2c[nH]c3ccccc23)NC1=O)C(C)C | 385 nM | 82.1% | 13.9% | 21.9% | 78.1% | 99.4% | 94% | 91.8% | 76.4% | 110% | 94.6% | 99.7% | 51.2% | 33% | 63.9% | 94% | 22.3% | 63.9% | 87.1% | 61.4% | GI50 [2]: 2940 nM; GI50 [3]: 343 nM; growth at 10 µM [23]: 15.7%; growth at 10 µM [24]: 98.9%; growth at 10 µM [25]: 78.2%; growth at 10 µM [26]: 101%; growth at 10 µM [27]: 18%
3 | COC(=O)[C@@H](NC(=O)N[C@H](C(=O)N[C@H]1CCCCNC(=O)/C=C/[C@H](Cc2c[nH]c3ccccc23)NC1=O)C(C)C)C(C)C | 1710 nM | 52% | 8.54% | 9.87% | 38.2% | 76.2% | 58.9% | 44.2% | 37.4% | 109% | 74.5% | 85.4% | 41.7% | -34% | 27.4% | 47.9% | 17.4% | 60.6% | 65.4% | 24.7% | growth at 10 µM [23]: -42.9%; growth at 10 µM [24]: 97.1%; growth at 10 µM [25]: 37.9%; growth at 10 µM [26]: 94.1%
4 | COC(=O)[C@@H](NC(=O)N[C@@H](Cc1ccccc1)C(=O)N[C@H]1CCCCNC(=O)/C=C/[C@H](C(C)C)NC1=O)C(C)C | 950 nM | 47.2% | 49.2% | 8.54% | 44.1% | 94.2% | 78.5% | 52.8% | 26.5% | 94.2% | 30.5% | 101% | 48.8% | -27.8% | 17.4% | 77% | 12.7% | 34% | 58.5% | 45.1% | growth at 10 µM [23]: 1.28%; growth at 10 µM [24]: 92.3%; growth at 10 µM [25]: 104%; growth at 10 µM [26]: 93.6%; growth at 10 µM [27]: 31.2%
5 | COC(=O)[C@@H](NC(=O)N[C@@H](Cc1ccccc1)C(=O)N[C@H]1CCCCNC(=O)/C=C/[C@H](Cc2ccccc2)NC1=O)C(C)C | 447 nM | 34.7% | -0.13% | 1.45% | 44.8% | 98.1% | 44.6% | 5.56% | 11.6% | 101% | 7.99% | 51.3% | 39.8% | -40.2% | 17.8% | -0.39% | 0.98% | 18.6% | 16.4% | 30.6% | GI50 [2]: 14600 nM; GI50 [3]: 2720 nM; growth at 10 µM [23]: -36.7%; growth at 10 µM [24]: 82%; growth at 10 µM [25]: 40.7%; growth at 10 µM [26]: 75%; growth at 10 µM [27]: 0.26%; Kin [28]: 0.000623 s⁻¹
